Holding throughout (type): physicochemical
A short description of series [1]: Antioxidant activity assessed as trolox equivalent of APPH radical scavenging activity preincubated for 30 mins followed by APPH addition measured after 90 mins by hydrophilic-ORAC fluorescence assay. As to conditions: 1.5 h. The gist of the method:
(§1)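 Hydrophilic TEAC (ABTS) or hydrophilic ORAC run by the previously reported method. Each sample was measured in quadruplicate; values are mean ± SD.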

The nature of series [2]: Antioxidant activity assessed as trolox equivalent of […] radical scavenging activity preincubated for 30 mins followed by […] addition measured after 90 mins by lipophilic-ORAC fluorescence assay. As to conditions: 1.5 h. The method in brief:
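Lipophilic ORAC adapted from the Madrona procedure. Trolox standards (200, 100, 50, 25, 12.5 μM) and sample dilutions were made in 7% (w/v) randomly methylated β-cyclodextrin in acetone/H2O (1:1), which also served as blank. Fluorescein and AAPH were prepared in 10 mM phosphate buffer, pH 7.4. AAPH was added after incubation. Read-out otherwise as H-ORAC; quadruplicate, mean ± SD.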

Series [3] is described as follows: Antioxidant activity assessed as trolox equivalent of ABTS radical scavenging activity after 10 mins by hydrophilic-TEAC fluorescence assay. The method in brief: as §1
The nature of series [4]: Antioxidant activity assessed as trolox equivalent of ABTS radical scavenging activity after 10 mins by lipophilic-TEAC […] assay. The gist of the method:
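Lipophilic ABTS TEAC, a modification of the H-TEAC method. Trolox standards (1000, 500, 250, 125, 62.5 μM) and sample dilutions were prepared in 50% DMSO/H2O. Pure DMSO was added to give 10% final DMSO. Processing and measurement followed H-TEAC; quadruplicate, mean ± SD.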

Series [5] in a line: Antioxidant activity assessed as H2O2 scavenging activity after 15 mins. The gist of the method: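 H2O2 scavenging run by the previously reported method. Each sample was measured in triplicate; values are mean ± SD.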
Series [6] in a line: Antioxidant activity assessed as trolox equivalent of ABTS radical scavenging activity measured for 1 to 6 mins by lipophilic-TEAC […] assay. The method in brief: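 Lipophilic TEAC adapted from the hydrophilic ABTS method: Trolox standards (1000, 500, 250, 125, 62.5 μM) and sample dilutions made in 50% DMSO. Pure DMSO added to wells, giving 10% DMSO final. Otherwise processed, measured and handled as in H-TEAC. Quadruplicate analyses, mean ± SD.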

Series [7] is described as follows: Antioxidant activity assessed as trolox equivalent of […] radical scavenging activity preincubated for 30 mins followed by […] addition measured every 1.14 mins for 120 mins by lipophilic-ORAC fluorescence assay. As to conditions: 2 h. The method in brief: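 Lipophilic ORAC (modified Madrona procedure): Trolox standards (200–12.5 μM) and samples diluted in 7% RMCD in acetone/water 1:1. Fluorescein and AAPH prepared in 10 mM phosphate buffer pH 7.4. Fluorescein mixed with standard, sample or RMCD blank, incubated as in H-ORAC, then AAPH added. Read-out and data handling as in H-ORAC. Quadruplicate, mean ± SD.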

Values joined by “and” are separate entries in the source; they are usually repeats but may differ in a detail not shown here. Identical values can stand only once.

The term EC50 denotes the midpoint of the concentration-response curve.

Take `O=C1c2c(O)cc(O)c([C@@H]3C(=O)c4c(O)cc(O)cc4O[C@H]3c3ccc(O)c(O)c3)c2O[C@H](c2ccc(O)c(O)c2)[C@H]1O`: the Activity in series [1] was found to be 13.73 mmolequiv/mmol; in series [2] it was 15 mmolequiv/mmol; in series [3], 5.58 mmolequiv/mmol; in series [4] it was 5.29 mmolequiv/mmol. Moreover, the EC50 in series [5] is 2.8 µM.
On to `O=C1c2c(cc(O)c([C@@H]3C(=O)c4c(O)cc(O)cc4O[C@H]3c3ccc(O)c(O)c3)c2O)O[C@H](c2ccc(O)c(O)c2)[C@H]1O`, for which the Activity is recorded as 7.54 mmolequiv/mmol in series [1], 14.56 mmolequiv/mmol in series [2], 3.5 mmolequiv/mmol in series [3] and 4.95 mmolequiv/mmol in series [4]. Besides, in series [5], the half-maximal effective concentration (EC50) is 8.5 µM.
Take `COc1cc(C(=O)c2c(O)cc3c(c2OC)C=CC(C)(C)O3)ccc1O`: the Activity in series [1] was determined as 2.44 mmolequiv/mmol; in series [2], 4.87 mmolequiv/mmol; in series [3], 0.4 mmolequiv/mmol; in series [4], 1.04 mmolequiv/mmol. For the same compound, in series [5], the EC50 was ≤ 53.4 µM.
Taken in the same sequence, the figures for `COc1c(O)ccc2c1Oc1cc(O)c(CC=C(C)C)c(O)c1C(=O)O2` were 2.5 mmolequiv/mmol, 4.34 mmolequiv/mmol, 0.89 mmolequiv/mmol, 1.68 mmolequiv/mmol and ≤ 45.4 µM.
Take `O=C1c2c(O)cc(O)c(-c3coc4cc(O)cc(O)c4c3=O)c2O[C@H](c2ccc(O)c(O)c2)[C@H]1O`: the Activity in series [1] came out at 4.38 mmolequiv/mmol; in series [2] it was 6.96 mmolequiv/mmol; in series [3], 1.48 mmolequiv/mmol; in series [4], 2.92 mmolequiv/mmol. Further, the EC50 in series [5] was 17.5 µM.
On the same counts, the results for `CC(C)=CCc1c(O)cc2oc3c(O)c(O)ccc3c(=O)c2c1O` are 1.06 mmolequiv/mmol, 3.81 mmolequiv/mmol, 0.89 mmolequiv/mmol, 2.96 mmolequiv/mmol and 19.7 µM.
On the same counts, the results for `O=c1c2cc(O)ccc2oc2cccc(O)c12` are 2.43 mmolequiv/mmol, 2.95 mmolequiv/mmol, 0.4 mmolequiv/mmol, 1.33 mmolequiv/mmol and 80.2 µM.
Take `O=C1CC(c2ccc(O)cc2)Oc2cc(O)cc(O)c21` (racemic): the Activity in series [1] is given as 6.2 mmolequiv/mmol; in series [2], 7.35 mmolequiv/mmol; in series [3], 1.98 mmolequiv/mmol; in series [4] it was 2.94 mmolequiv/mmol; in series [6], 1.14 mMequiv. Moreover, the half-maximal effective concentration (EC50) in series [5] amounted to 8.6 µM.
Regarding `O=C1c2c(O)cc(O)cc2O[C@H](c2ccc(O)c(O)c2)C1O` (single isomer, unassigned) [(+)-TAXIFOLIN], the Activity in series [1] is 6.61 mmolequiv/mmol; in series [2], 9.3 mmolequiv/mmol; in series [3], 2.48 mmolequiv/mmol; in series [4], 2.84 mmolequiv/mmol. Moreover, the EC50 in series [5] was 11.3 µM.
Taken in the same sequence, the figures for `Oc1cc(O)c2c(c1)O[C@H](c1ccc(O)c(O)c1)[C@H](O)C2` [(-)-EPICATECHIN] were 9.98 mmolequiv/mmol, 15.69 mmolequiv/mmol, 3.71 mmolequiv/mmol, 5.01 mmolequiv/mmol and 4.1 µM.
Turning to `O=C1O[C@H]([C@@H](O)CO)C(O)=C1O` [ASCORBIC ACID], the Activity in series [1] was determined as 0.62 mmolequiv/mmol; in series [2], 0.73 mmolequiv/mmol; in series [3], 1.16 mmolequiv/mmol; in series [4] it was 1.09 mmolequiv/mmol; in series [6] it was 1.05 mMequiv. For the same compound, in series [5], the half-maximal effective concentration (EC50) was 24.2 µM.
Consider `Cc1cc(C(C)(C)C)c(O)c(C(C)(C)C)c1` [BUTYLATED HYDROXYTOLUENE], for which the Activity in series [2] is 0.2 mmolequiv/mmol and 0.12 umolequiv/umol; in series [4], 0.76 mmolequiv/mmol; in series [6] it was 0.27 mMequiv.
As to `CC(C)=CC[C@H]1C[C@@]23C[C@@H](CC=C(C)C)C(C)(C)[C@@](CC=C(C)C)(C(=O)C(C(=O)c4ccc(O)c(O)c4)=C2OC1(C)C)C3=O` [CAMBOGIN], the Activity in series [1] is given as 0.6 mmolequiv/mmol; in series [2], 3.68 mmolequiv/mmol; in series [3], 0.48 mmolequiv/mmol; in series [4] it was 1.67 mmolequiv/mmol. Besides, the EC50 in series [5] amounted to 83.3 µM.
For `C=C(C)[C@@H](CC=C(C)C)C[C@@]12C[C@@H](CC=C(C)C)C(C)(C)[C@@](CC=C(C)C)(C(=O)C(C(=O)c3ccc(O)c(O)c3)=C1O)C2=O` [GARCINOL], the Activity in series [1] is given as 1.28 mmolequiv/mmol; in series [2], 3.44 mmolequiv/mmol; in series [3], 0.81 mmolequiv/mmol; in series [4], 1.92 mmolequiv/mmol. Further, in series [5], the half-maximal effective concentration (EC50) was 15.7 µM.
Taken in the same sequence, the figures for `CC1(C)C=Cc2c(cc3oc4c(O)c(O)ccc4c(=O)c3c2O)O1` [JACAREUBIN] were 1.16 mmolequiv/mmol, 2.74 mmolequiv/mmol, 0.84 mmolequiv/mmol, 2.06 mmolequiv/mmol and 26.3 µM.
As for `O=c1c(O)c(-c2ccc(O)c(O)c2)oc2cc(O)cc(O)c12` [QUERCETIN], the Activity in series [1] stood at 9.36 mmolequiv/mmol; in series [2], 11.94 mmolequiv/mmol; in series [3], 4.85 mmolequiv/mmol; in series [4], 4.84 mmolequiv/mmol; in series [6], 3.1 mMequiv; in series [7], 10.4 umolequiv/umol. For the same compound, the concentration for a half-maximal effect (EC50) in series [5] came to 6.1 µM.

The values are drawn from ChEMBL document CHEMBL3421535, “Antioxidative compounds from Garcinia buchananii stem bark” (J Nat Prod, 2015).
